Results as given in ChEMBL document CHEMBL1250499, “Chiral 6-hydroxymethyl-1H,3H-pyrrolo[1,2-c]thiazoles: novel antitumor DNA monoalkylating agents” (Eur J Med Chem, 2010).

Tests used:
Assay type in all cases: functional, cell-based
WiDr [1] = assay: Cytotoxicity against human WiDr cells after 24 hrs by MTT assay
In short: (§1)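 Cells grown in DMEM with 10% heat-inactivated FBS, 1% penicillin–streptomycin and 100 μM sodium pyruvate at 37 °C, 5% CO2. Seeded at 50 000 cells/mL, attached overnight, then exposed to successive DMSO dilutions of compound. Proliferation read by MTT colorimetric assay as % inhibition versus DMSO-only controls. IC50 from dose-response curves by exponential decay fit (r2 > 0.9). Duplicates, three independent sets.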

MCF7 [2] = assay: Cytotoxicity against human MCF7 cells after 72 hrs by MTT assay; conditions: MCF7, 72 h; in short: as §1
A-375 [3] = assay: Cytotoxicity against human A375 cells after 48 hrs by MTT assay; conditions: A-375, 48 h; in short: as §1
WiDr [4] = assay: Cytotoxicity against human WiDr cells after 96 hrs by MTT assay; in short: as §1
WiDr [5] = assay: Cytotoxicity against human WiDr cells after 72 hrs by MTT assay; in short: as §1
A-375 [6] = assay: Cytotoxicity against human A375 cells after 96 hrs by MTT assay; conditions: A-375, 96 h; in short: as §1
A-375 [7] = assay: Cytotoxicity against human A375 cells after 24 hrs by MTT assay; conditions: A-375, 24 h; in short: as §1
MCF7 [8] = assay: Cytotoxicity against human MCF7 cells after 24 hrs by MTT assay; conditions: MCF7, 24 h; in short: as §1
MCF7 [9] = assay: Cytotoxicity against human MCF7 cells after 48 hrs by MTT assay; conditions: MCF7, 48 h; in short: as §1
A-375 [10] = assay: Cytotoxicity against human A375 cells after 72 hrs by MTT assay; conditions: A-375, 72 h; in short: as §1
MCF7 [11] = assay: Cytotoxicity against human MCF7 cells after 96 hrs by MTT assay; conditions: MCF7, 96 h; in short: as §1
WiDr [12] = assay: Cytotoxicity against human WiDr cells after 48 hrs by MTT assay; in short: as §1

Row | Structure (SMILES) | IC50 (WiDr [1]) | IC50 (MCF7 [2]) | IC50 (A-375 [3]) | IC50 (WiDr [4]) | IC50 (WiDr [5]) | IC50 (A-375 [6]) | IC50 (A-375 [7]) | IC50 (MCF7 [8]) | IC50 (MCF7 [9]) | IC50 (A-375 [10]) | IC50 (MCF7 [11]) | IC50 (WiDr [12])
1 | Cc1c(CO)cc2n1[C@@H](c1ccccc1)SC2 | 55.5 µM | 2.4 µM | 69.8 µM | 11 µM | 15.4 µM | 36.8 µM | 103 µM | 26.4 µM | 4.3 µM | 62.9 µM | 1.9 µM | 17.1 µM
2 | COC(=O)c1cc2n(c1C)[C@@H](c1ccccc1)SC2 | 54.2 µM | 48.8 µM | 65.1 µM | 40.9 µM | 44.6 µM | 40 µM | 73.5 µM | 128 µM | 55.5 µM | 56.2 µM | 30.6 µM | 57.1 µM
3 | Cc1cc(CO)c2n1[C@@H](c1ccccc1)SC2 | 144 µM | 29.9 µM | 106 µM | 65.1 µM | 63.5 µM | 45.3 µM | 128 µM | 110 µM | 63.9 µM | 62.1 µM | 19.9 µM | 95.3 µM
4 | Cc1c(CO)c(CO)c2n1[C@@H](c1ccccc1)SC2 | 60 µM | 1 µM | 36.1 µM | 3.2 µM | 7.1 µM | 16.9 µM | 97.3 µM | 12.2 µM | 1.9 µM | 27.2 µM | 0.6 µM | 9.1 µM
5 | Cc1c(COC(=O)NCc2ccccc2)cc2n1[C@@H](c1ccccc1)SC2 | 30.9 µM | 2.2 µM | 32.4 µM | 14.8 µM | 8.7 µM | 27.6 µM | 37.4 µM | 8.8 µM | 4.4 µM | 42.1 µM | 1.9 µM | 8.7 µM
